Assay results from different studies.
Compare with care: the assays were run in different laboratories.
Cell line: HEK293
Effect on: cell growth or viability

| SMILES | test | setting | measurement | value |
| --- | --- | --- | --- | --- |
| CC/C(=C(\c1ccccc1)c1ccc(OCCN(C)C)cc1)c1ccccc1 | resazurin | 20 h | CC50 | 5.62 µM |
| O=P(O)(O)c1cc2c(O)c(c1)Cc1cc(P(=O)(O)O)cc(c1O)Cc1cc(P(=O)(O)O)cc(c1O)Cc1cc(P(=O)(O)O)cc(c1O)Cc1cc(P(=O)(O)O)cc(c1O)Cc1cc(P(=O)(O)O)cc(c1O)Cc1cc(P(=O)(O)O)cc(c1O)Cc1cc(P(=O)(O)O)cc(c1O)C2 | MTT | 24 h | CC50 | 608 µM |
| CO[C@H]1C[C@@H](C[C@H](C)[C@H]2CC(=O)[C@@H](C)/C=C(\C)[C@H](O)[C@H](OC)C(=O)[C@@H](C)C[C@@H](C)/C=C/C=C/C=C(\C)[C@H](OC)C[C@H]3CC[C@H](C)[C@](O)(O3)C(=O)C(=O)N3CCCC[C@@H]3C(=O)O2)CC[C@@H]1OCCO (racemic) | MTT | 24 h | CC50 | 63.7 µM |
| CC(C)(O)c1coc(S(=O)(=O)NC(=O)Nc2c3c(cc4c2CCC4)CCC3)c1 | MTT | 10 µM, 4 h | viability | 95.2% |
| CCn1cc(C(=O)NCCNCCO)c(=O)c2cc(OC)c(OCc3cc(F)cc(F)c3)cc21 | resazurin | 20 h | CC50 | > 32 µg/mL |
| Cc1ccc2oc(-c3cc(NC(=O)Cc4ccccc4)ccc3Cl)nc2c1 | MTT | 24 h | CC50 | > 400 µM |
| Cc1c2ccncc2c(C)c2c1[nH]c1ccc(OCCN(C)C)cc12 | MTS |  | IC50 | 3.16 µM |
| C[C@@H](c1cc(Cl)cc(Cl)c1)N(C)c1ncc2c(N)nc(N)nc2n1 | MTT | 24 h | CC50 | 31.2 µM |
| CC1c2cc(c(O)cc2O)C(C)c2cc(c(O)cc2O)C(C)c2cc(c(O)cc2O)C(C)c2cc1c(O)cc2O (stereo not drawn) | ATP luminescence | 24 h | CC50 | 21.2 µM |
